# Shown are actives, neighbours in structure and some others; about 8.2% of the full set was active somewhere.
# M1 agonist: activates the M1 muscarinic receptor; CHO-M1 cells, Fluo-4 calcium fluorescence, agonist mode; hits give high values; B-score at 10 µM; actives 3% (n = 64,000); AID 626;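 active = fluorescence rise, raw or as B-score row- and column-corrected plate score, outside the 99.7% band of its plate's samples, either direction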
# HePTP inh: human HePTP phosphatase inhibition | P35236 | recombinant HePTP phosphatase activity, OD absorbance | inhibition, % at 20 µM | actives 0.64% (n = 110,000); in the data active = inhibition above about 50%;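 also: plate controls were vehicle for no effect and reference inhibitor for full effect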
# Target sequence (P35236 whole entry, looked up): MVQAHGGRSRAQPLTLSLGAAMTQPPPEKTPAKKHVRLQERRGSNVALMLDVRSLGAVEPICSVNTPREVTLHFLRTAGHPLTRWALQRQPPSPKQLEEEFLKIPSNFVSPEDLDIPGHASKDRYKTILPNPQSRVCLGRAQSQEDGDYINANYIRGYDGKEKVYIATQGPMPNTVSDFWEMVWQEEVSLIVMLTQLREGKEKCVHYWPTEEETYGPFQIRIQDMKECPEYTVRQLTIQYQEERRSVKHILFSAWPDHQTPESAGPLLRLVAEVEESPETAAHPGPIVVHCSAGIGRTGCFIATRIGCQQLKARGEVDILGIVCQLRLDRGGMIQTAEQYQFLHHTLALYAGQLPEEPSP
# RORa activator: RORA (human) activation; P35398; CHO-K1 Gal4-RORA LBD luciferase reporter, luminescence; percent increase over mock-subtracted basal signal; activation, % at 10 µM; actives 1.5% (n = 65,000); AID 560;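 active = activation above the mean of all tested compounds plus 3 SD, cut at about 49% in these data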;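 also: 0% = DMSO-treated RORA cells and 100% = added signal equal to DMSO minus mock-transfected cells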
# D1 allo mod: D1 dopamine receptor (human) allosteric modulation. HEK293 D1, CRE-luciferase, dopamine EC30 potentiation; actives deviate in either direction. B-score at 10 µM. actives 5.9% (n = 58,000);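 active = luminescence count or its row- and column-corrected plate score outside the 99.7% band of the plate's sample wells, on either side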
# M1 antagonist: antagonists of rat M1 muscarinic receptor. P08482. CHO-M1 cells, Fluo-4 calcium, ACh EC80 antagonist mode; hits give low values. B-score at 10 µM. actives 3.4% (n = 64,000). AID 628;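 active = calcium fluorescence response, raw or row-and-column corrected B-score, differing from the plate sample mean either way at a set confidence level, mostly lower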
# SF-1 act: SF-1 (human) activation | Q13285 | CHO-K1 Gal4-SF-1 LBD luciferase reporter; % increase over DMSO SF-1-specific signal | activation, % at 10 µM | actives 1.9% (n = 65,000);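 active = activation above the mean activation of all tested compounds plus 3 SD, cut at about 50% in these data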
#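 material = CHO-K1 cells with Gal4–hSF-1 LBD chimera plus Gal4-driven luciferase | compound = 10 µM single point, 1% DMSO | incubation = 20 h compound exposure at 37 °C after 1 h cell settling | measured by = SteadyLite luciferase luminescence | evaluation = percent activation relative to DMSO median and mock-transfected background | control set = DMSO negative control and −SF1 background wells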
# D1 PAM confirm: confirmation of human D1 dopamine receptor allosteric modulators; shares compounds with D1 allo mod; HEK293 D1 CRE-luciferase, dopamine EC30 potentiation; hits give high values; luminescence at 10 µM; actives 88% (n = 2,200);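 active = luminescence in either of two replicates above the same-plate mean plus 3 SD of the low-dose dopamine control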
# D1 ag no DA: D1 (human) signaling in absence of dopamine; shares compounds with D1 allo mod; HEK293 D1 CRE-luciferase, luminescence, no dopamine; hits give high values; luminescence at 10 µM; actives 0.8% (n = 1,900); AID 646; in the data active = luminescence above about 3900
# Isoprot counter: counter-screen for D1 modulators: isoproterenol response in HEK293 cells; shares compounds with D1 allo mod; HEK293 D1 CRE-luciferase, isoproterenol EC30 counter-screen; calls only at 10 µM; actives 63% (n = 2,200); AID 647;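 active = luminescence in either replicate above plate mean of wells with a partly effective reference agonist dose plus 3 SD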;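 also: isoproterenol raises cAMP through native beta-adrenoceptor Gs so signal bypasses D1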
# * = called active by the depositor; i = inactive; · = no result given; + = active, no number.
SMILES,M1 agonist,HePTP inh,RORa activator,D1 allo mod,M1 antagonist,SF-1 act,D1 PAM confirm,D1 ag no DA,Isoprot counter
O=C(O)CSc1nnc2c(n1)[nH]c1ccccc12,·,-13.8,·,·,·,·,·,·,·
CN(Cc1ccccc1)c1nc2c(c(=O)[nH]c(=O)n2C)n1Cc1ccccc1,-0.00316,·,-5.1,23.1*,-0.0183,-11.6,19372*,1600,+
Cc1cc(C)c2nc3s/c(=C\c4ccc(-c5cc(C)c(C)cc5[N+](=O)[O-])o4)c(=O)n3c2c1,·,-2.2,·,·,·,·,·,·,·
CCCN1Cc2cccc(C(=O)NCc3cccs3)c2C1=O,-0.0354,-1.1,-9.4,18.2*,-0.295,8.1,24472*,1580,+
Cc1oc(-c2ccc(Cl)cc2)nc1CN1CCCC(C(=O)N2CCc3ccccc32)C1 (stereo not drawn),-0.117,7.1,1.4,-0.0539,-0.179,-0.5,·,·,·
C=CCc1ccccc1OCC(O)CNC(C)C (stereo not drawn),1.03,1.2,-8.6,-1.55,-0.564,3.7,·,·,·
c1ccc(-c2nc(N3CCCCCC3)c3ccccc3n2)nc1,-1.55,9.4,-78.7,2.88,-1.56,-86.4,·,·,·
C=CCc1ccccc1OCCn1ccnc1,0,9.8,-26.9,4.18*,-1,-13.9,15712*,1544,i
Cc1nn(CCC(=O)O)c2nc(-c3cccnc3)cc(C(F)(F)F)c12,0.406,-10.7,3.3,5.38*,0.0107,-3.3,8896*,·,i
CCOc1ccc(Cc2nc(C)c(CC(=O)N3CCCCC3)c(=O)[nH]2)cc1,0.26,8.7,-25.4,·,-0.407,-1.1,·,·,·
COC1(OC)N=C(N)C2(C#N)C(c3cccc(Oc4ccccc4)c3)C12C#N (stereo not drawn),-0.646,4.0,-11.2,18.9*,-1.22,-22.9,16148*,1756,+
Cc1noc(C)c1CSc1nc2sc(C)c(C)c2c(=O)n1C1CCCC1,-0.687,-6.0,-1.1,10.5*,0.287,14.3,13364*,1472,+
CCc1nc(N)c(C#N)c(-c2ccncc2)c1C,0.26,10.2,-22.7,4.35*,-0.0904,-12.1,15468*,1728,i
COc1cc(-c2nc3ccccn3c2/N=C/c2cccc([N+](=O)[O-])c2O)ccc1O,·,5.0,·,·,·,·,·,·,·
CCOc1ccc(C2=Nn3c(nnc3-c3ccc(OC)cc3)SC2)cc1,-0.123,0.4,16.3,7.77*,1.36,22.2,11104*,1552,+
Cc1ccc(C)n1-c1cccc(C(=O)O)c1,-0.84,·,17.1,0.705,0.402,7.3,·,·,·
COc1ccc(C(=O)O)cc1F,0.0486,-2.9,-7.6,·,0.78,-6.7,·,·,·
C1CCC(c2nn3c(-c4n[nH]c5c4CCC5)nnc3s2)CC1,-0.158,8.2,7.3,6.32*,0.0433,-8.4,15420*,1752,i
CCn1c(SCC#N)nc2c(c1=O)C1(CCCC1)Cc1ccccc1-2,-0.543,11.7,-5.7,2.49*,0.0116,8.3,7420*,·,i
C(=N\n1cnnc1)/C1CCCCC1,-0.546,4.0,20.1,-0.471,-0.224,2.5,·,·,·
COC(=O)c1ccccc1NC(=O)COc1ccc(S(=O)(=O)N2CCCC2)cc1C,-0.309,12.2,-16.6,3.24*,-0.357,-8.5,5776*,1512,i
CCCCCCNc1cc2n(c(=O)n1)CCc1cc(OC)c(OC)cc1-2,2.16,-0.2,14.3,3.15*,-0.82,-1.7,13732*,1896,+
Cn1c(N2CCCC2)nc2c1c(=O)n(Cc1cccc(F)c1)c(=O)n2C,0.503,3.1,-5.0,4.48*,0.31,-2.8,11200*,1392,+
Cc1ccc(N=Nc2cc(-c3ccccc3)sc2O)c(C)c1,·,-13.6,·,·,·,·,·,·,·
COc1ccc(C(=O)N2CCN(S(C)(=O)=O)CC2)cc1,·,5.9,·,·,·,·,·,·,·
CC(C)Cn1c(=O)c(C(=O)Nc2cnccn2)c(O)c2ccccc21,-0.625,4.5,-32.3,3.37*,0.00536,-19.9,9760*,1672,i

# High-throughput results from PubChem BioAssay.
